Bioassay records: PubChem BioAssay, The Scripps Research Institute Molecular Screening Center
TAAR1 ag: human TAAR1 agonism; Q96RJ0; activation, % at 3 µM; AID 624467; CHO RD-HGA16 TAAR1, Fluo-8 calcium fluorescence; vehicle wells 0%, saturating PEA agonist 100%; actives 0.99% (n = 360,000);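 active means activation above the mean activation of all test compounds in the run plus 3 SD, cut at about 38% in these data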
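Test system: RD-HGA16 (CHO) cells co-expressing Gα16 and hTAAR1 | Doses: Single dose, 3 µM | Schedule: 17-24 h seeding, 75 min 37 °C dye, 30 min RT | Evaluation: % activation from peak over basal fluorescence ratio, DMSO-to-PEA scaled | Technique: Kinetic Fluo-8 calcium fluorescence | Benchmarks: Low control DMSO, high control PEA (EC100)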
TAAR1 antag: human TAAR1 antagonism | Q96RJ0 | CHO RD-HGA16 TAAR1, Fluo-8 calcium fluorescence, antagonist | inhibition, % at 3 µM | actives 1.5% (n = 360,000) | AID 624466;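 active means inhibition above a per-plate cutoff, the mean inhibition of test compounds on that plate plus 3 SD, cut at about 49% in these data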;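 further: 0% = DMSO plus EC80 beta-PEA response and 100% = DMSO alone without agonist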
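Test system: CHO RD-HGA16 cells bearing hTAAR1 | Reagent: β-PEA, EC80 | Compound dosing: 3 µM, single point | Schedule: Dye loading 75 min at 37 °C, then 30 min room temperature | Signal: Calcium fluorescence with Fluo-8 | Evaluation: Percent inhibition of PEA-evoked calcium signal, max/basal emission ratio | Control set: DMSO-only wells and EC80 β-PEA-stimulated wells | Repeats: Singlicate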
CHO parental Ca: counter-screen for OX1R antagonists: effect in parental CHO cells; AID 463079; actives 0.63% (n = 330,000); parental CHO-K1, ATP-induced calcium, Fluo-8 fluorescence; inhibition, % at 5.6 µM;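 active means inhibition above that plate's mean sample inhibition plus 3 SD, cut at about 26% in these data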;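 further: 0% = ATP-challenged DMSO wells and 100% = DMSO wells without ATP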
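material = parental CHO cells | also added = ATP as calcium-mobilizing challenge | dosing = single point at 5.6 µM | detection = intracellular calcium via Fluo-8 no-wash fluorescent dye | read-out = % inhibition | benchmarks = low control ATP plus DMSO, high control DMSO only | repeats = one well per compound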
OX1R antag-1: OX1R (human) antagonism. inhibition, % at 6.6 µM. O43613. actives 1.8% (n = 330,000). OX1R-expressing cells, FRET antagonist read-out; in the data active means inhibition mostly above about 38%, no sharp cut-off; inactive means mostly below about 40%;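 further: 0% = agonist challenge alone and 100% = reference antagonist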
OX1R antag-2: blocks the human orexin 1 receptor | CHO/OX1R cells, Fluo-8 calcium fluorescence, orexin A | actives 0.43% (n = 330,000) | inhibition, % at 5 µM;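 active means inhibition above its plate's threshold, mean inhibition of all tested compounds on the plate plus 3 SD, cut at about 37% in these data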;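 further: 0% = orexin A challenge wells and 100% = SB-334867-A antagonist wells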
GPR7 antagonist: blocks human GPR7 receptor signaling | GPR7-expressing cells, fluorescence antagonist assay | actives 1.1% (n = 290,000) | P48145 | AID 1861 | inhibition, % at 4.4 µM; in the data active means inhibition above about 16%, passing the limit was not always enough;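 further: cells stimulated with the agonist NPW; 0% = agonist with vehicle and 100% = vehicle without agonist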
Target sequence (P48145 whole entry, looked up): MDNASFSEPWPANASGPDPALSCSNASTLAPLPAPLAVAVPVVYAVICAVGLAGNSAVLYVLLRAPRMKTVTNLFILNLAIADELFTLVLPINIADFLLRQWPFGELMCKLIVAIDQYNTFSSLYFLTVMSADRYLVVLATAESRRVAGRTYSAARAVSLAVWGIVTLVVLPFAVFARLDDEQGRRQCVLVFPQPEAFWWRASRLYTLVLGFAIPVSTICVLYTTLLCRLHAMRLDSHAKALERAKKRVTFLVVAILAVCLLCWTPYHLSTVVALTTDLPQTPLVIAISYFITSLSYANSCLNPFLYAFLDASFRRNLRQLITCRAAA
nonsel antag count: counter-screen for TAAR1 antagonists: nonselective antagonists; shares compounds with TAAR1 antag; counterscreen cell line, calcium fluorescence, antagonist mode; inhibition, % at 3 µM; actives 77% (n = 2,400); in the data active means inhibition above about 22%;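 further: CHO-Ga16 host cells stimulated with ATP at an EC80 level; 0% = agonist EC80 plus vehicle and 100% = vehicle without agonist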
TAAR1 antag conf: confirmation of human TAAR1 antagonists; actives 40% (n = 2,400); TAAR1-expressing cells, fluorescence antagonist read-out; shares compounds with TAAR1 antag; inhibition, % at 3 µM; in the data active means inhibition above about 49%;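 further: CHO-Ga16 host cells challenged with agonist PEA near its EC80; 0% = agonist at EC80 plus vehicle and 100% = vehicle with no agonist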
Ga16 ag counter: nonselective Ga16 agonism, counter-screen | activation, % at 3 µM | actives 18% (n = 2,400) | Ga16-expressing cells, calcium fluorescence, agonist counterscreen | shares compounds with TAAR1 antag | AID 651953; in the data active means activation above about 12%;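 further: 0% = vehicle wells and 100% = saturating stimulus response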
TAAR1 ag counter: TAAR1 agonism, antagonist counter-screen. shares compounds with TAAR1 antag. hTAAR1 cell line, fluorescence activation, agonist mode. activation, % at 3 µM. actives 2% (n = 2,400); in the data active means activation above about 37%;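 further: CHO cells stably expressing TAAR1 with calcium dye readout; 0% = DMSO vehicle and 100% = full agonist response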
Starred values were filed as active, the others as inactive; x = no result given. Sampled rows, rich in hits. Any-hit rate of the full collection: about 4.6%.

SMILES | TAAR1 ag | TAAR1 antag | CHO parental Ca | OX1R antag-1 | OX1R antag-2 | GPR7 antagonist | nonsel antag count | TAAR1 antag conf | Ga16 ag counter | TAAR1 ag counter
COc1cccc(C(=O)Nc2c(C(N)=O)oc3ccccc23)c1 | 12.2 | 56.0* | -15.2 | 76.8* | 6.0 | -7.6 | 24.2* | 40.7 | 7.2 | 9.2
COc1cc(C(=O)Nc2nc(-c3cccs3)cs2)cc(OC)c1OC | 36.8 | 82.8* | -1.3 | 48.8* | 30.3 | 3.6 | 44.6* | 61.9* | 15.9* | 16.7
COc1ccnc(Oc2ccc(F)cc2)c1C(=O)N/C=N/OCc1ccc(Cl)cc1Cl | 34.9 | 62.6* | -9.9 | 8.7 | -8.9 | -14.5 | 28.6* | 57.1* | 13.5* | 21.9
CCOC(=O)/C(C#N)=C(C)/C=C1\Sc2ccccc2N1CC | 1.8 | 56.3* | -8.0 | 37.3 | -5.9 | -6.2 | 22.1* | 23.6 | 17.7* | 16.4
COc1ccccc1NS(=O)(=O)c1cc(NC(=O)C(C)(C)C)ccc1N1CCOCC1 | 20.1 | 72.4* | -18.9 | 14.3 | -22.6 | x | 28.9* | 58.2* | 10.0 | 10.2
CCOc1ccc(CCn2c(-c3ccco3)nc3ccccc3c2=O)cc1OCC | 12.8 | 57.8* | -17.3 | 17.5 | -22.3 | -10.7 | 30.9* | 45.0 | 7.2 | 5.5
Cc1noc(C)c1CSCC(=O)NCCN1C(=O)S/C(=C\c2ccccc2F)C1=O | 12.9 | 56.1* | -11.8 | 22.4 | -30.4 | x | 35.2* | 53.6* | 13.0* | 11.8
Cn1c(SCC(=O)NC2CCCC2)nc2cccnc21 | -0.1 | 19.9 | -17.3 | 8.9 | -8.2 | -7.1 | x | x | x | x
COc1cc(/C=C(\C#N)c2nc3ccccc3s2)cc([N+](=O)[O-])c1O | 0.7 | 1.8 | x | x | x | 3.2 | x | x | x | x
CCOC(=O)c1c(NC(=O)CSc2c[nH]c3ccccc23)sc2c1CCCC2 | 0.2 | 0.6 | 0.3 | 1.5 | -18.9 | -2.4 | x | x | x | x
CCO[C@@H]1OC(C(=O)N2CCN(Cc3ccccc3)CC2)=C[C@H](c2csc3ccccc23)[C@H]1CCCO | 9.3 | 52.0* | -1.7 | 22.2 | -27.1 | -15.3 | 22.6* | 24.9 | 5.3 | 1.0
CC1Cc2ccccc2N1C(=O)c1cc2c(=O)n3ccccc3nc2n1C (centres undefined) | 16.6 | 56.3* | -20.0 | 9.9 | -19.2 | -14.1 | 27.3* | 49.0* | 11.8* | 18.0
COc1ccc(OC)c(C(c2nnnn2C2CCCC2)N2CCc3ccccc3C2)c1 (centres undefined) | 3.6 | -7.4 | -6.6 | 13.0 | -7.9 | 14.0 | x | x | x | x
COc1ccccc1N(C)S(=O)(=O)c1ccc(C(=O)Nc2ccc(C(N)=O)cc2)cc1 | 8.5 | 54.1* | -13.4 | 4.5 | 5.4 | x | 23.8* | 30.0 | 4.2 | 5.1
CC1(C)Cc2c(sc(NC(=O)C(=O)N3CCCCC3)c2C(N)=O)CO1 | 1.8 | -16.8 | -4.2 | 6.8 | -5.6 | -11.6 | x | x | x | x
C#Cc1cccc(Nc2nc(NC(C)C)nc3ccsc23)c1 | 2.3 | 35.1 | x | x | x | x | x | x | x | x
O=C1NC(Cc2ccc(O)cc2)c2nc3ccc(Cl)cc3c(=O)n2-c2cc3ccccc3cc21 (centres undefined) | 1.2 | 19.6 | x | x | x | x | x | x | x | x
COc1ccccc1N(C)S(=O)(=O)c1ccc(C(=O)N(C)Cc2ccc(Cl)s2)cc1 | 14.5 | 51.0* | -22.9 | 11.7 | -9.9 | x | 26.8* | 37.5 | 8.1 | 6.6
COc1ccccc1N1CCN(c2nc3ccccc3nc2C(C#N)C(=O)OC(C)C)CC1 (centres undefined) | 1.8 | 72.7* | -18.9 | 47.7 | -41.4 | -8.6 | 10.5 | 47.9 | 2.5 | 4.2
CCN(CC(=O)Nc1ccccc1C(F)(F)F)C(=O)c1cc(-c2ccccc2)nn1-c1ccccc1 | -0.8 | 44.1 | -31.2 | 12.3 | -24.6 | x | x | x | x | x
